ChEMBL document CHEMBL4619757, “Identification of new arylsulfide derivatives as anti-melanogenic agents in a zebrafish model” (Bioorg Med Chem Lett, 2020)
Calls of active or inactive are those of the source. The calls are words filed in the database; no cut-off is given here.

Experiments:
Danio rerio [1] = species on record: Danio rerio; test: Antimelanogenic activity against zebrafish embryo assessed as whitening efficacy at 10 uM; type: functional, organism-based
HMV-2 cell line [2] = test: Antimelanogenic activity against human HMVII cells assessed as reduction in TRP1 mRNA level at 1 to 20 uM measured after 24 hrs by RT-PCR analysis; type: functional, cell-based
Procedure, shortened: (§1)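 HMV-II melanoma cells were treated with compound for 24 h. MITF, TRP-1 and TRP-2 mRNA levels were then quantified by real-time RT-PCR.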

HMV-2 cell line [3] = test: Antimelanogenic activity against human HMVII cells assessed as reduction in tyrosinase mRNA level at 10 to 20 uM measured after 24 hrs by RT-PCR analysis; type: functional, cell-based
HMV-2 cell line [4] = test: Antimelanogenic activity against human HMVII cells assessed as reduction in melanin content in cell lysate; type: functional, cell-based
Procedure, shortened: (§2)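 Human melanoma HMV-II cells were exposed to compound at 1, 10 or 20 µM. Melanin was pelleted from cell lysates, and total melanin content was expressed relative to the DMSO-treated control.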

HMV-2 cell line [5] = test: Antimelanogenic activity against human HMVII cells assessed as reduction in TRP2 mRNA level at 1 to 20 uM measured after 24 hrs by RT-PCR analysis; type: functional, cell-based; procedure, shortened: as §1
Danio rerio [6] = species on record: Danio rerio; test: Antimelanogenic activity against zebrafish embryo assessed as whitening efficacy; type: functional, organism-based
Procedure, shortened: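 Synchronized zebrafish embryos were treated with compound and scored for pigmentation. Controls received 0.1% DMSO or 0.2 mM PTU.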

HMV-2 cell line [7] = test: Antimelanogenic activity against human HMVII cells assessed as reduction in MITF mRNA level at 1 to 20 uM measured after 24 hrs by RT-PCR analysis; type: functional, cell-based; procedure, shortened: as §1
HMV-2 cell line [8] = test: Antimelanogenic activity against human HMVII cells assessed as change in melanin colour from black to brown; type: functional, cell-based
[9] = Toxicity against human skin assessed as effect on tissue viability up to 50 uM measured after 3 hrs by MTT assay
HMV-2 cell line [10] = test: Antimelanogenic activity against human HMVII cells assessed as melanin content in cell lysate at 1 uM relative to control; type: functional; procedure, shortened: as §2
HMV-2 cell line [11] = test: Antimelanogenic activity against human HMVII cells assessed as melanin content in cell lysate at 10 uM relative to control; type: functional; procedure, shortened: as §2
[12] = Toxicity against human eye assessed as effect on tissue viability up to 50 uM measured after 30 mins by MTT assay; type: tissue-based; settings: 0.5 h
Procedure, shortened: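 Reconstructed human ocular tissue (Neoderm-CD) was exposed to compound up to 50 µM and stained with MTT (1 mg/mL) for 30 min. Formazan was extracted with isopropanol and absorbance read at 570 nm.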

HMV-2 cell line [13] = test: Cytotoxicity against human HMVII cells assessed as decrease in cell survival at 20 uM measured after 5 days by Cytox-reagent based relative to control; settings: hmv-2, 120 h
Procedure, shortened: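 HMV-II cells were seeded at 7,500 cells/well and cultured 24 h, then exposed to compound for 5 days. Viability was read with CytoX reagent.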

HMV-2 cell line [14] = test: Antimelanogenic activity against human HMVII cells assessed as melanin content in cell lysate at 20 uM relative to control; type: functional; procedure, shortened: as §2
HMV-2 cell line [15] = test: Antimelanogenic activity against human HMVII cells assessed as melanin content in cell lysate at 100 uM relative to control; type: functional
Procedure, shortened: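 HMV-II human melanoma cells were cultured for 5 days with test sample or DMSO. Melanin pellets were collected from cell lysates, and total melanin content was expressed relative to the DMSO control.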

Row | SMILES | Activity (Danio rerio [1]) | other results
1 | c1ccc2c(Sc3nc4ccccc4s3)nccc2c1 | inactive | –
2 | Fc1ccc(Sc2nccc3ccccc23)c(F)c1 | Active | –
3 | c1cnc(Sc2nccc3ccccc23)nc1 | Active | –
4 | Fc1ccc(Sc2nccc3ccccc23)cc1 | Active | inhibition (HMV-2 cell line [2]): Active; inhibition (HMV-2 cell line [3]): Active; Activity (HMV-2 cell line [4]): Dose-dependent effect; inhibition (HMV-2 cell line [5]): Active; Activity (Danio rerio [6]): Dose-dependent effect; inhibition (HMV-2 cell line [7]): Active; Activity (HMV-2 cell line [8]): Active; Activity [9]: Non-Toxic; Activity (HMV-2 cell line [10]): 67.6%; Activity (HMV-2 cell line [11]): 31.3%; Activity [12]: Non-Toxic; Activity (HMV-2 cell line [13]): < 10%; Activity (HMV-2 cell line [14]): 14.6%
5 | O=c1cc(CO)occ1O [KOJIC ACID] | – | Activity (HMV-2 cell line [15]): 45.9%
6 | Nc1ccc(Sc2nccc3ccccc23)cc1 | Active | –
7 | c1ccc2c(Sc3nc4ccccc4[nH]3)nccc2c1 | Active | –
8 | c1ccc(Sc2nccc3ccccc23)cc1 | Active | Activity (Danio rerio [6]): Dose-dependent effect
9 | c1ccc(Sc2nccc3ccccc23)nc1 | Active | –
10 | Fc1ccc(Sc2ncnc3[nH]cnc23)cc1 | inactive | –
11 | Fc1ccc(Nc2nccc3ccccc23)cc1 | inactive | –
12 | Fc1ccc(Sc2[nH]cnc3nccc2-3)cc1 | Active | –
13 | c1ccc2c(Sc3nccc4ccccc34)nccc2c1 | Active | –
14 | Fc1ccc(Sc2ncnc3cc[nH]c23)cc1 | Active | –
15 | FC(F)(F)c1ccc(Sc2nccc3ccccc23)cc1 | inactive | –
16 | CCOC(=O)c1ccc(Sc2nccc3ccccc23)cc1 | Active | –
17 | Fc1ccc(Oc2nccc3ccccc23)cc1 | inactive | –
18 | OC[C@H]1O[C@@H](Oc2ccc(O)cc2)[C@H](O)[C@@H](O)[C@@H]1O [ARBUTIN] | – | Activity (HMV-2 cell line [15]): 85.6%
19 | Fc1ccc(Sc2ncnc3c(Br)csc23)cc1 | Active | Activity (Danio rerio [6]): Dose-dependent effect
20 | Cc1ccc(Sc2nccc3ccccc23)cc1 | Active | –
21 | Fc1ccccc1Sc1nccc2ccccc12 | Active | –
22 | Clc1ccc(Sc2nccc3ccccc23)cc1 | Active | –
